Data on 8 molecules can be found in ChEMBL document CHEMBL2375307, “Synthesis and identification of β-aryloxyquinoline based diversely fluorine substituted N-aryl quinolone derivatives as a new class of antimicrobial, antituberculosis and antioxidant agents” (Eur J Med Chem, 2013).

One assay relates to Bacillus subtilis. In words: Antibacterial activity against Bacillus subtilis MTCC 441 assessed as growth inhibition after overnight incubation by NCCLS broth microdilution method. The class given is functional. In short, it runs like this: (§1)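 Broth microdilution per NCCLS in Mueller Hinton broth, compounds diluted in DMSO. Primary screen at 500, 250 and 200 µg/mL; actives retested at 100, 62.5, 50, 25 and 12.5 µg/mL. Tubes incubated overnight at 37 °C. […] Non-growing tubes subcultured overnight at 37 °C to judge bacteriostatic versus bactericidal action.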

Assay [1] relates to Mycobacterium tuberculosis. In words: Antitubercular activity against Mycobacterium tuberculosis H37Rv assessed as growth inhibition at 250 ug/mL after 12 to 28 days by Lowenstein-Jensen method relative to control. Format: functional. Conditions: read-out: GI. In short, it runs like this: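 Modified Lowenstein-Jensen method. Compound at 250 in DMSO added to liquid L-J medium, then sterilized by inspissation and incubated 24 h at 37 °C. Streaked with H37Rv harvested in 0.85% saline (5 × 10⁴ bacilli/tube) and incubated at 37 °C. Colonies read at 12, 22 and 28 days versus drug-free control; no colonies or <20 colonies scored as inhibition.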

Another assay concerns Vibrio cholerae. In words: Antibacterial activity against Vibrio cholerae MTCC 3906 assessed as growth inhibition after overnight incubation by NCCLS broth microdilution method. Format: functional.
Another assay deals with Clostridium tetani. In words: Antibacterial activity against Clostridium tetani MTCC 449 assessed as growth inhibition after overnight incubation by NCCLS broth microdilution method. The class given is functional.
Another assay concerns Aspergillus fumigatus. In words: Antifungal activity against Aspergillus fumigatus MTCC 3008 assessed as growth inhibition after overnight incubation by NCCLS broth microdilution method. The class given is functional. The essentials: as §1
The test system of a further assay is Escherichia coli. In words: Antibacterial activity against Escherichia coli MTCC 443 assessed as growth inhibition after overnight incubation by NCCLS broth microdilution method. Format: functional. The essentials: as §1
The next assay deals with Streptococcus pneumoniae. In words: Antibacterial activity against Streptococcus pneumoniae MTCC 1936 assessed as growth inhibition after overnight incubation by NCCLS broth microdilution method. Format: functional. The essentials: as §1
A further assay concerns Candida albicans. In words: Antifungal activity against Candida albicans MTCC 227 assessed as growth inhibition after overnight incubation by NCCLS broth microdilution method. The class given is functional. In short, it runs like this:
as §1

The test system of the next assay is Salmonella typhi. In words: Antibacterial activity against Salmonella typhi MTCC 98 assessed as growth inhibition after overnight incubation by NCCLS broth microdilution method. Format: functional, Salmonella enterica subsp. enterica serovar Typhi. Conditions: Salmonella enterica.
Assay [2] in a line: Antioxidant activity of the compound assessed as ascorbic acid equivalent of ferric tripyridyl triazine reducing activity at 200 ug/mL after 15 mins by FRAP assay. The class given is functional. The essentials: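 FRAP, modified Benzie and Strain method. Fe(III)-TPTZ reagent made with TPTZ in 40 mM HCl, FeCl3 solution and acetate buffer pH 3.6. 200 µL sample solution mixed with 3 mL reagent and held 15 min at 37 °C. Fe(II)-TPTZ read at 593 nm against an ascorbic acid standard, expressed as ascorbic acid equivalents (mmol/100 g compound).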

In brackets after ≈: the same amount, converted by molar mass.

As to `COc1ccc2nc(Oc3ccc(C#N)cc3)c(C3C(C#N)=C(N)N(c4cc(F)ccc4F)C4=C3C(=O)CC(C)(C)C4)cc2c1` (stereo not given), the minimum inhibitory concentration (MIC) is 250 µg/mL (≈ 414 µM) in the assay on Bacillus subtilis; 200 µg/mL (≈ 331 µM) in the assay with Vibrio cholerae; 200 µg/mL (≈ 331 µM) with Clostridium tetani; greater than 1000 µg/mL in the assay with Aspergillus fumigatus; 200 µg/mL (≈ 331 µM) in the assay with Escherichia coli; 250 µg/mL (≈ 414 µM) in the assay with Streptococcus pneumoniae. Besides, the figures for the MIC in the assay with Candida albicans and with Salmonella typhi were greater than 1000 µg/mL and 250 µg/mL (≈ 414 µM), respectively. For the same molecule, the inhibition of growth at 250 µg/mL in assay [1] turned out to be 54%. Also, in assay [2], the Activity worked out at 25.4 equiv.

Turning to `CC1(C)CC(=O)C2=C(C1)N(c1cc(F)ccc1F)C(N)=C(C#N)C2c1cc2ccccc2nc1Oc1ccc(C#N)cc1` (stereo not given), the minimum inhibitory concentration (MIC) in the assay with Bacillus subtilis was determined as 250 µg/mL (≈ 436 µM); in the assay with Vibrio cholerae it was 250 µg/mL (≈ 436 µM); in the assay on Clostridium tetani, 200 µg/mL (≈ 349 µM); in the assay with Aspergillus fumigatus, 1000 µg/mL (≈ 1740 µM); in the assay on Escherichia coli, 250 µg/mL (≈ 436 µM); in the assay with Streptococcus pneumoniae, 100 µg/mL (≈ 174 µM). For the same molecule, the values for the MIC in the assay with Candida albicans and with Salmonella typhi were 500 µg/mL (≈ 872 µM) and 250 µg/mL (≈ 436 µM), respectively. Further, the inhibition of growth at 250 µg/mL in assay [1] amounted to 21%. In assay [2], the Activity was 84.4 equiv.

On to `COc1ccc2nc(Oc3ccc(C#N)cc3)c(C3C(C#N)=C(N)N(c4ccc(F)c(F)c4)C4=C3C(=O)CC(C)(C)C4)cc2c1` (stereo not given), for which the MIC in the assay on Bacillus subtilis is 250 µg/mL (≈ 414 µM); in the assay with Vibrio cholerae, 100 µg/mL (≈ 166 µM); in the assay with Clostridium tetani it was 250 µg/mL (≈ 414 µM); with Aspergillus fumigatus it was greater than 1000 µg/mL; with Escherichia coli it was 62.5 µg/mL (≈ 104 µM); in the assay with Streptococcus pneumoniae, 250 µg/mL (≈ 414 µM). Moreover, the results for the MIC in the assay on Candida albicans and in the assay with Salmonella typhi were greater than 1000 µg/mL and 200 µg/mL (≈ 331 µM), respectively. The inhibition of growth at 250 µg/mL in [1] came out at 24%. Moreover, the Activity in assay [2] was 153 equiv.

Regarding `Cc1ccc2nc(Oc3ccc(C#N)cc3)c(C3C(C#N)=C(N)N(c4ccc(F)c(F)c4)C4=C3C(=O)CCC4)cc2c1` (stereo not given), the minimal inhibitory concentration (MIC) came to 200 µg/mL (≈ 357 µM) in the assay on Bacillus subtilis; 200 µg/mL (≈ 357 µM) with Vibrio cholerae; 100 µg/mL (≈ 179 µM) in the assay with Clostridium tetani; 500 µg/mL (≈ 894 µM) in the assay on Aspergillus fumigatus; 200 µg/mL (≈ 357 µM) with Escherichia coli; 250 µg/mL (≈ 447 µM) in the assay on Streptococcus pneumoniae. Besides, the MIC in the assay on Candida albicans and with Salmonella typhi was 250 µg/mL (≈ 447 µM) throughout. The inhibition of growth at 250 µg/mL in assay [1] was 27%. The Activity in assay [2] came out at 243 equiv.

Consider `N#CC1=C(N)N(c2cc(F)ccc2F)C2=C(C(=O)CCC2)C1c1cc2cc(Cl)ccc2nc1Oc1ccc(C#N)cc1` (stereo not given), for which the MIC in the assay on Bacillus subtilis came to 200 µg/mL (≈ 345 µM); with Vibrio cholerae, 100 µg/mL (≈ 172 µM); with Clostridium tetani it was 100 µg/mL (≈ 172 µM); with Aspergillus fumigatus, 1000 µg/mL (≈ 1720 µM); in the assay on Escherichia coli it was 100 µg/mL (≈ 172 µM); in the assay with Streptococcus pneumoniae, 100 µg/mL (≈ 172 µM). Moreover, the values for the MIC in the assay on Candida albicans and in the assay on Salmonella typhi were 250 µg/mL (≈ 431 µM) and 62.5 µg/mL (≈ 108 µM), respectively. Moreover, in assay [1], the inhibition of growth at 250 µg/mL amounted to 84%. The Activity in assay [2] is 100 equiv.

As for `COc1ccc2nc(Oc3ccc(C#N)cc3)c(C3C(C#N)=C(N)N(c4cc(F)ccc4F)C4=C3C(=O)CCC4)cc2c1` (stereo not given), the MIC in the assay with Bacillus subtilis worked out at 200 µg/mL (≈ 347 µM); with Vibrio cholerae it was 250 µg/mL (≈ 434 µM); with Clostridium tetani, 125 µg/mL (≈ 217 µM); with Aspergillus fumigatus, 1000 µg/mL (≈ 1740 µM); in the assay on Escherichia coli, 250 µg/mL (≈ 434 µM); with Streptococcus pneumoniae, 125 µg/mL (≈ 217 µM). Besides, the MIC in the assay on Candida albicans came to 1000 µg/mL (≈ 1740 µM); with Salmonella typhi it was 100 µg/mL (≈ 174 µM). Besides, the inhibition of growth at 250 µg/mL in assay [1] stood at 35%. For the same molecule, in assay [2], the Activity was found to be 278 equiv.

Take `COc1ccc2nc(Oc3ccc(C#N)cc3)c(C3C(C#N)=C(N)N(c4ccc(F)c(F)c4)C4=C3C(=O)CCC4)cc2c1` (stereo not given): the MIC was 200 µg/mL (≈ 347 µM) in the assay with Bacillus subtilis; 250 µg/mL (≈ 434 µM) in the assay with Vibrio cholerae; 200 µg/mL (≈ 347 µM) in the assay with Clostridium tetani; 1000 µg/mL (≈ 1740 µM) with Aspergillus fumigatus; 500 µg/mL (≈ 869 µM) with Escherichia coli; 200 µg/mL (≈ 347 µM) with Streptococcus pneumoniae. For the same molecule, the MIC in the assay on Candida albicans came to 1000 µg/mL (≈ 1740 µM); with Salmonella typhi, 500 µg/mL (≈ 869 µM). For the same molecule, the inhibition of growth at 250 µg/mL in assay [1] came out at 88%. The Activity in [2] came to 369 equiv.

As for `N#Cc1ccc(Oc2nc3ccccc3cc2C=O)cc1`, the MIC came to 200 µg/mL (≈ 729 µM) with Bacillus subtilis; 250 µg/mL (≈ 911 µM) in the assay with Vibrio cholerae; 250 µg/mL (≈ 911 µM) in the assay on Clostridium tetani; 500 µg/mL (≈ 1820 µM) with Aspergillus fumigatus; 100 µg/mL (≈ 365 µM) in the assay on Escherichia coli; 250 µg/mL (≈ 911 µM) in the assay on Streptococcus pneumoniae. The results for the MIC in the assay on Candida albicans and with Salmonella typhi were 1000 µg/mL (≈ 3650 µM) and 100 µg/mL (≈ 365 µM), respectively. Further, the inhibition of growth at 250 µg/mL in assay [1] was 42%. Also, the Activity in assay [2] was determined as 19.2 equiv.
